Laboratory results taken from ChEMBL document CHEMBL3526026, “Function of the blood-brain barrier and restriction of drug delivery to invasive glioma cells: findings in an orthotopic rat xenograft model of glioma” (Drug Metab Dispos, 2013).

Tests used:
[1] = Ratio of steady state drug level in brain to plasma in MDR1A/B FVB mouse at 0.6 mg/h/kg, ip administered as infusion after 48 hrs by LC-MS/MS analysis; format: ADME, organism-based; settings: read-out: BPR
Method in brief: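 Male FVB Mdr1a/b−/− mice, 8–10 weeks, n = 4. Erlotinib given by constant i.p. infusion at 0.6 mg/h/kg for 48 h to steady state. Brain and plasma by LC-MS/MS after homogenizing brain in 3 volumes 5% BSA/PBS; brain values corrected for residual vascular blood (plasma space 1.4% of brain). Mean ± S.D.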

[2] = Ratio of steady state drug level in brain to plasma in MDR1A/B/BCRP1 FVB mouse at 0.6 mg/h/kg, ip administered as infusion after 48 hrs by LC-MS/MS analysis; format: ADME, organism-based; settings: read-out: BPR
Method in brief: (§1)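 Male FVB mice, 8–10 weeks old, n = 4 per genotype. Continuous intraperitoneal infusion for 48 hours to steady state. Plasma obtained by centrifuging blood. Brain homogenized in 3 volumes of ice-cold 5% BSA in PBS. Erlotinib measured by LC-MS/MS with tyrphostin AG1478 internal standard. Brain values corrected for residual vascular blood, taking plasma space as 1.4% of brain. Mean ± S.D.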

[3] = Drug uptake in tumor rim of Rowett rat orthotopically xenografted with human U87 cells at 20 mg/kg/day for 3 days by LC-MS/MS analysis in presence of elacridar; format: ADME, organism-based, U-87MG ATCC; settings: in vivo, 72 h
Method in brief: (§2)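 U87-EGFR orthotopic rat xenografts (3 weeks' tumor growth) received oral erlotinib in 0.5% methylcellulose daily for 3 days. Elacridar 10 mg/kg was given intravenously via the jugular vein 30 minutes before each erlotinib dose. Sacrifice was 30 minutes after the last dose, followed by saline perfusion. Tumor core, rim and contralateral brain were dissected and analyzed by LC-MS/MS; n = 4 per group, mean ± S.D.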

Brain [4] = assay: Drug uptake in brain of Rowett rat orthotopically xenografted with human U87 cells at 20 mg/kg/day for 3 days by LC-MS/MS analysis in presence of elacridar; format: ADME, organism-based, U-87MG ATCC; settings: in vivo, 72 h; method in brief: as §2
[5] = Drug uptake in tumor core of Rowett rat orthotopically xenografted with human U87 cells at 20 mg/kg/day, po for 5 days by LC-MS/MS analysis; format: ADME, organism-based, U-87MG ATCC; parameters: route oral; settings: read-out: Drug uptake
Method in brief: (§3)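 Rats received intracerebral U87 cells overexpressing wild-type EGFR (2.5 × 10^5 cells, right frontal, stereotaxic); tumors grew for 3 weeks. Erlotinib in 0.5% methylcellulose was given by oral gavage daily for 5 days. Sacrifice was 30 minutes after the last dose, with saline cardiac perfusion in the perfused group. Tissue was visually split into tumor core, adjacent rim and contralateral hemisphere. LC-MS/MS; n = 6.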

[6] = Drug uptake in tumor rim of Rowett rat orthotopically xenografted with human U87 cells at 20 mg/kg/day, po for 5 days by LC-MS/MS analysis; format: ADME, organism-based, U-87MG ATCC; parameters: route oral; settings: read-out: Drug uptake; method in brief: as §3
[7] = Drug uptake in brain of Rowett rat orthotopically xenografted with human U87 cells at 20 mg/kg/day, po for 5 days by LC-MS/MS analysis; format: ADME, organism-based, U-87MG ATCC; parameters: route oral; settings: read-out: Drug uptake; method in brief: as §3
Nucleic Acid [8] = assay: Ratio of drug level in tumor core to tumor rim in Rowett rat orthotopically xenografted with human U87 cells at 20 mg/kg/day, po for 5 days by LC-MS/MS analysis; format: ADME, organism-based, U-87MG ATCC; parameters: route oral; settings: in vivo, 120 h
Method in brief: (§4)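 U87 cells (wild-type EGFR-transfected) inoculated into right frontal brain of anesthetized rats, 2.5 × 10^5 cells; tumor grown 3 weeks. Erlotinib 20 mg/kg/day in 0.5% methylcellulose by oral gavage for 5 days; sacrifice 30 min after last dose, with or without cardiac saline perfusion; tissue visually dissected into tumor core, rim, contralateral hemisphere; LC-MS/MS; n = 6 per group.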

Nucleic Acid [9] = assay: Ratio of drug level in tumor core to brain contralateral hemisphere in Rowett rat orthotopically xenografted with human U87 cells at 20 mg/kg/day, po for 5 days by LC-MS/MS analysis; format: ADME, organism-based, U-87MG ATCC; parameters: route oral; settings: in vivo, 120 h; method in brief: as §4
[10] = Ratio of drug level in tumor core to plasma in Rowett rat orthotopically xenografted with human U87 cells at 20 mg/kg/day, po for 5 days by LC-MS/MS analysis; format: ADME, organism-based, U-87MG ATCC; parameters: route oral; method in brief: as §3
[11] = Half life in mouse; format: ADME, organism-based; settings: in vivo
[12] = Drug uptake at steady state in wild-type FVB mouse brain at 0.6 mg/h/kg, ip administered as infusion after 48 hrs by LC-MS/MS analysis; format: ADME, organism-based; settings: read-out: Drug uptake; method in brief: as §1
[13] = Plasma concentration at steady state in wild-type FVB mouse at 0.6 mg/h/kg, ip administered as infusion after 48 hrs by LC-MS/MS analysis; format: ADME, organism-based; settings: read-out: Cpss; method in brief: as §1
[14] = Plasma concentration at steady state in BCRP1 knock-out FVB mouse at 0.6 mg/h/kg, ip administered as infusion after 48 hrs by LC-MS/MS analysis; format: ADME, organism-based; settings: read-out: Cpss; method in brief: as §1
[15] = Plasma concentration at steady state in MDR1A/B knock-out FVB mouse at 0.6 mg/h/kg, ip administered as infusion after 48 hrs by LC-MS/MS analysis; format: ADME, organism-based; settings: read-out: Cpss; method in brief: as §1
[16] = Plasma concentration at steady state in MDR1A/B/BCRP1 knock-out FVB mouse at 0.6 mg/h/kg, ip administered as infusion after 48 hrs by LC-MS/MS analysis; format: ADME, organism-based; settings: read-out: Cpss; method in brief: as §1
[17] = Drug uptake at steady state in BCRP1 knock-out FVB mouse brain at 0.6 mg/h/kg, ip administered as infusion after 48 hrs by LC-MS/MS analysis; format: ADME, organism-based; settings: read-out: Drug uptake; method in brief: as §1
[18] = Drug uptake at steady state in MDR1A/B knock-out FVB mouse brain at 0.6 mg/h/kg, ip administered as infusion after 48 hrs by LC-MS/MS analysis; format: ADME, organism-based; settings: read-out: Drug uptake; method in brief: as §1
[19] = Drug uptake at steady state in MDR1A/B/BCRP1 knock-out FVB mouse brain at 0.6 mg/h/kg, ip administered as infusion after 48 hrs by LC-MS/MS analysis; format: ADME, organism-based; settings: read-out: Drug uptake; method in brief: as §1
[20] = Ratio of steady state drug level in brain to plasma in wild-type FVB mouse at 0.6 mg/h/kg, ip administered as infusion after 48 hrs by LC-MS/MS analysis; format: ADME, organism-based; settings: read-out: BPR; method in brief: as §1
[21] = Ratio of steady state drug level in brain to plasma in BCRP1 FVB mouse at 0.6 mg/h/kg, ip administered as infusion after 48 hrs by LC-MS/MS analysis; format: ADME, organism-based; settings: read-out: BPR; method in brief: as §1
[22] = Ratio of drug level in tumor rim to plasma in Rowett rat orthotopically xenografted with human U87 cells at 20 mg/kg/day, po for 5 days by LC-MS/MS analysis; format: ADME, organism-based, U-87MG ATCC; parameters: route oral; method in brief: as §3
[23] = Ratio of drug level in brain contralateral hemisphere to plasma in Rowett rat orthotopically xenografted with human U87 cells at 20 mg/kg/day, po for 5 days by LC-MS/MS analysis; format: ADME, organism-based, U-87MG ATCC; parameters: route oral; settings: read-out: BPR; method in brief: as §4
[24] = Ratio of drug level in tumor core to plasma in Rowett rat orthotopically xenografted with human U87 cells at 20 mg/kg/day for 3 days by LC-MS/MS analysis in presence of elacridar; format: ADME, organism-based, U-87MG ATCC; settings: with elacridar (dose not stated)
Method in brief: (§5)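 U87 cells (wild-type EGFR-transfected) inoculated into right frontal brain of anesthetized rats, 2.5 × 10^5 cells; tumor grown 3 weeks. Erlotinib 20 mg/kg/day in 0.5% methylcellulose by gavage for 3 days; elacridar 10 mg/kg i.v. into jugular vein 30 min before each dose. Sacrifice 30 min after last dose, saline perfusion, brain dissected into tumor core, rim, contralateral hemisphere; plasma and homogenate by LC-MS/MS; n = 4 per group.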

[25] = Drug uptake in tumor core of Rowett rat orthotopically xenografted with human U87 cells at 20 mg/kg/day for 3 days by LC-MS/MS analysis in presence of elacridar; format: ADME, organism-based, U-87MG ATCC; settings: in vivo, 72 h; method in brief: as §2
[26] = Ratio of drug level in tumor rim to plasma in Rowett rat orthotopically xenografted with human U87 cells at 20 mg/kg/day for 3 days by LC-MS/MS analysis in presence of elacridar; format: ADME, organism-based, U-87MG ATCC; settings: with elacridar (dose not stated); method in brief: as §5
[27] = Ratio of drug level in brain contralateral hemisphere to plasma in Rowett rat orthotopically xenografted with human U87 cells at 20 mg/kg/day for 3 days by LC-MS/MS analysis in presence of elacridar; format: ADME, organism-based, U-87MG ATCC; settings: with elacridar (dose not stated), read-out: BPR; method in brief: as §5
[28] = Drug uptake in tumor core of Rowett rat orthotopically xenografted with human U87 cells at 20 mg/kg/day for 3 days by LC-MS/MS analysis in presence of elacridar relative to elacridar non-treated control; format: ADME, organism-based, U-87MG ATCC; settings: in vivo, 72 h; method in brief: as §5
[29] = Drug uptake in tumor rim of Rowett rat orthotopically xenografted with human U87 cells at 20 mg/kg/day for 3 days by LC-MS/MS analysis in presence of elacridar relative to elacridar non-treated control; format: ADME, organism-based, U-87MG ATCC; settings: in vivo, 72 h; method in brief: as §5
Brain [30] = assay: Drug uptake in brain of Rowett rat orthotopically xenografted with human U87 cells at 20 mg/kg/day for 3 days by LC-MS/MS analysis in presence of elacridar relative to elacridar non-treated control; format: ADME, organism-based, U-87MG ATCC; settings: in vivo, 72 h; method in brief: as §5

Kp at 48 h [1]: 0.09
Kp at 48 h [2]: 0.62
Drug uptake [3]: Active
Drug uptake (Brain [4]): Active
concentration at 120 h [5]: 1830 ng/g
concentration at 120 h [6]: 390 ng/g
concentration at 120 h [7]: 370 ng/g
Ratio (Nucleic Acid [8]): 4.7
Ratio (Nucleic Acid [9]): 5
Kp at 120 h [10]: 0.51
half-life [11]: 60 min
concentration at 48 h [12]: 4.3 ng/g
concentration at 48 h [13]: 72 ng/mL
concentration at 48 h [14]: 71 ng/mL
concentration at 48 h [15]: 81 ng/mL
concentration at 48 h [16]: 99 ng/mL
concentration at 48 h [17]: 4.9 ng/g
concentration at 48 h [18]: 12 ng/g
concentration at 48 h [19]: 34 ng/g
Kp at 48 h [20]: 0.02
Kp at 48 h [21]: 0.07
Kp at 120 h [22]: 0.1
Kp at 120 h [23]: 0.09
Kp at 72 h [24]: 1
Drug uptake [25]: Active
Kp at 72 h [26]: 1
Kp at 72 h [27]: 1
fold change (FC) [28]: 4
fold change (FC) [29]: 12
fold change (FC) (Brain [30]): 12
Structure (SMILES): C#Cc1cccc(Nc2ncnc3cc(OCCOC)c(OCCOC)cc23)c1.Cl [ERLOTINIB HYDROCHLORIDE]
